The results in this text go back to ChEMBL document CHEMBL5653631, “A Potent and Selective ULK1 Inhibitor Suppresses Autophagy and Sensitizes Cancer Cells to Nutrient Stress” (iScience, 2018).

The target in test [1] is T1, Serine/threonine-protein kinase ULK2 (Homo sapiens) (UniProt Q8IYT8).
T1 sequence (whole entry): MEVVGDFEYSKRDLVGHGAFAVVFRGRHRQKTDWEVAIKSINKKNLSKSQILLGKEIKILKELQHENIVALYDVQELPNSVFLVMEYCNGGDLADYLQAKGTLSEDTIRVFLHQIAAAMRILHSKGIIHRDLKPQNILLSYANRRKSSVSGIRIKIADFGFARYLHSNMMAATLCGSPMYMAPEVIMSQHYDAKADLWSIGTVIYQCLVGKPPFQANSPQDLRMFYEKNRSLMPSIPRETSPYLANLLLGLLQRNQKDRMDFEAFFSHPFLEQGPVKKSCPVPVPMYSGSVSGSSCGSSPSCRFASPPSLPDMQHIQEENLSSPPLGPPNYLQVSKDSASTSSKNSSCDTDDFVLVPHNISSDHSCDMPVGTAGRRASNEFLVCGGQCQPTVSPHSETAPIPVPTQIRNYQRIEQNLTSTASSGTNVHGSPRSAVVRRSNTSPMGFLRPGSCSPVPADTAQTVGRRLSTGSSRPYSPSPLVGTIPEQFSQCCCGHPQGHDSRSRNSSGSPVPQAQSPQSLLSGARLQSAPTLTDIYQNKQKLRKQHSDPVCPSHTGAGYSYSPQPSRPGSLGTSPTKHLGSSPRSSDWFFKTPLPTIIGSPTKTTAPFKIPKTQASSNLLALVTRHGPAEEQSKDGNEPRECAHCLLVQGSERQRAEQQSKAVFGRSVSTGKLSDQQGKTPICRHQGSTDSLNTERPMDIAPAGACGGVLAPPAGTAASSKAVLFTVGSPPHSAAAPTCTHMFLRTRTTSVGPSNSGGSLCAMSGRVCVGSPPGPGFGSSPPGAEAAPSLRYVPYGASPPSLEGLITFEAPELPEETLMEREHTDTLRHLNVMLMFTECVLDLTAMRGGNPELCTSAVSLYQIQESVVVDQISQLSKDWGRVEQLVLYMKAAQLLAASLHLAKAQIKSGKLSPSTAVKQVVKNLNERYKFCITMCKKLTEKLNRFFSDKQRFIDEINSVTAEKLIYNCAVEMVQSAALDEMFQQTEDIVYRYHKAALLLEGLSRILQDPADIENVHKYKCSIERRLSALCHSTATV
The experiment in a line: Inhibition of human recombinant ULK2 at 40 nM related to control ULK1.

In test [2] the target is High affinity nerve growth factor receptor (Homo sapiens) (UniProt P04629). The experiment in a line: Inhibition of human recombinant TRKA at 40 nM in presence of ATP by radiometric assay relative to control.
Test [3] addresses Vascular endothelial growth factor receptor 1 (Homo sapiens) (UniProt P17948). The experiment in a line: Inhibition of human recombinant FLT1 at 40 nM related to control ULK1.
Test [4] addresses Serine/threonine-protein kinase pim-1 (Homo sapiens) (UniProt P11309). The experiment in a line: Inhibition of human recombinant PIM1 at 40 nM in presence of ATP by radiometric assay relative to control.
For test [5], the target named is T2, cAMP-dependent protein kinase catalytic subunit PRKX (Homo sapiens) (UniProt P51817).
T2 sequence (whole entry): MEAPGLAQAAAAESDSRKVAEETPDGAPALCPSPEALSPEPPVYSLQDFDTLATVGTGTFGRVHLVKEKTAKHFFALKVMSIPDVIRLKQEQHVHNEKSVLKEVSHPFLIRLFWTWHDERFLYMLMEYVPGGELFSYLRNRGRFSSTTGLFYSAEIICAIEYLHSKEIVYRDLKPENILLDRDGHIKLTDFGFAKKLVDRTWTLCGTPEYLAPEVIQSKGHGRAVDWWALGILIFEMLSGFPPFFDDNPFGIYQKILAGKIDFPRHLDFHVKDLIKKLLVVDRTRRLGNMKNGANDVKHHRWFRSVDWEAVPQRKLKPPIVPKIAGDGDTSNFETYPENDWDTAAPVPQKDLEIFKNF
Description: Inhibition of human recombinant PRKX at 40 nM in presence of ATP by radiometric assay relative to control.

Test [6] addresses Proto-oncogene tyrosine-protein kinase Src (Homo sapiens) (UniProt P12931). Description: Inhibition of human recombinant SRC at 40 nM in presence of ATP by radiometric assay relative to control.
For test [7], the target named is T3, Calcium/calmodulin-dependent protein kinase type IV (Homo sapiens) (UniProt Q16566).
T3 sequence (whole entry): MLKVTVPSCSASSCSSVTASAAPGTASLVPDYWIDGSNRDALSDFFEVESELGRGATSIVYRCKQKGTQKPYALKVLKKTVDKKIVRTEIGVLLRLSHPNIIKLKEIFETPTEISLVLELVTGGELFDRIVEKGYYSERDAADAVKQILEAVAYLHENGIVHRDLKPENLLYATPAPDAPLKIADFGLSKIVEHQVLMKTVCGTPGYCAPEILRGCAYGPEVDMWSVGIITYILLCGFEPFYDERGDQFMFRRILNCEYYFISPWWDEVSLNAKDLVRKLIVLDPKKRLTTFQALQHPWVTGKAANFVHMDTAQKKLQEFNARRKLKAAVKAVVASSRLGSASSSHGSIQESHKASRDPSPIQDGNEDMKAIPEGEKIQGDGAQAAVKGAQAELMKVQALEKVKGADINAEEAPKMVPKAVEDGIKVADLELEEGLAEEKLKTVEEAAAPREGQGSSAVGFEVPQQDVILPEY
The experiment in a line: Inhibition of human recombinant CaMK4 at 40 nM in presence of ATP by radiometric assay relative to control.

Test [8] concerns the target Vascular endothelial growth factor receptor 3 (Homo sapiens) (UniProt P35916). Description: Inhibition of human recombinant FLT4 at 500 nM related to control ULK1.
The target of test [9] is Fibroblast growth factor receptor 3 (Homo sapiens) (UniProt P22607). Description: Inhibition of human recombinant FGFR3 at 500 nM in presence of ATP by radiometric assay relative to control.
The target of test [10] is Activated CDC42 kinase 1 (Homo sapiens) (UniProt Q07912). Description: Inhibition of human recombinant ACK at 500 nM in presence of ATP by radiometric assay relative to control. An outline of the steps:
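Panel of 327 recombinant human kinases in radiometric activity assays, each screened in duplicate at a single inhibitor concentration; percent activity remaining relative to vehicle control, percent inhibition taken as 100 minus activity remaining.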

Test [11] has as its target Tau-tubulin kinase 2 (Homo sapiens) (UniProt Q6IQ55). Description: Inhibition of human recombinant TTBK2 at 15 nM in presence of ATP by radiometric assay relative to control.
In test [12] the target is LIM domain kinase 1 (Homo sapiens) (UniProt P53667). The experiment in a line: Inhibition of human recombinant LIMK1 at 15 nM related to control ULK1.
In test [13] the target is T1, Serine/threonine-protein kinase ULK2 (Homo sapiens). Description: Inhibition of human recombinant ULK2 at 15 nM related to control ULK1.
Test [14] deals with Protein kinase C beta type (Homo sapiens) (UniProt P05771). The experiment in a line: Inhibition of human recombinant PKCb at 15 nM related to control ULK1.
Test [15] addresses Tau-tubulin kinase 1 (Homo sapiens) (UniProt Q5TCY1). Description: Inhibition of human recombinant TTBK1 at 15 nM related to control ULK1.

Sequence of Protein kinase C beta type (Homo sapiens) (P05771 2-671 limits assumed): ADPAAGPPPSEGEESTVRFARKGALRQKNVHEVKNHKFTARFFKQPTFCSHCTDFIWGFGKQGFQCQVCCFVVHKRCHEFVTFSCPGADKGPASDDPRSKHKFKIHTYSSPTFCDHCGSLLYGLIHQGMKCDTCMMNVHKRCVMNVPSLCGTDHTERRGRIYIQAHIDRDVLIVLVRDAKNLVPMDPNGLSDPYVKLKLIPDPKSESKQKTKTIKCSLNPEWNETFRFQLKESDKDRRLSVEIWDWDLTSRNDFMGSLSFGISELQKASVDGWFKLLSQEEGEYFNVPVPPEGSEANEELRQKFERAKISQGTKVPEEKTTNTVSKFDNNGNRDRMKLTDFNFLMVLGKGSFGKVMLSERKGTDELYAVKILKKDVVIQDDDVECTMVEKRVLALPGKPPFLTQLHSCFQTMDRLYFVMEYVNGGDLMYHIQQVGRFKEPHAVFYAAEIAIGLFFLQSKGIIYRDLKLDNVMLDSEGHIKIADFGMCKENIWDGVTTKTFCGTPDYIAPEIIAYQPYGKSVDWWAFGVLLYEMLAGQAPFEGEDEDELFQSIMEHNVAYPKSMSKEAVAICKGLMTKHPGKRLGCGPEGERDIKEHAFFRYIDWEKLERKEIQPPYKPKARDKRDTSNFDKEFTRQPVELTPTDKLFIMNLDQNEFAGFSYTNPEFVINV
Sequence of Tau-tubulin kinase 2 (Homo sapiens) (Q6IQ55 whole entry, the tested form may be a part): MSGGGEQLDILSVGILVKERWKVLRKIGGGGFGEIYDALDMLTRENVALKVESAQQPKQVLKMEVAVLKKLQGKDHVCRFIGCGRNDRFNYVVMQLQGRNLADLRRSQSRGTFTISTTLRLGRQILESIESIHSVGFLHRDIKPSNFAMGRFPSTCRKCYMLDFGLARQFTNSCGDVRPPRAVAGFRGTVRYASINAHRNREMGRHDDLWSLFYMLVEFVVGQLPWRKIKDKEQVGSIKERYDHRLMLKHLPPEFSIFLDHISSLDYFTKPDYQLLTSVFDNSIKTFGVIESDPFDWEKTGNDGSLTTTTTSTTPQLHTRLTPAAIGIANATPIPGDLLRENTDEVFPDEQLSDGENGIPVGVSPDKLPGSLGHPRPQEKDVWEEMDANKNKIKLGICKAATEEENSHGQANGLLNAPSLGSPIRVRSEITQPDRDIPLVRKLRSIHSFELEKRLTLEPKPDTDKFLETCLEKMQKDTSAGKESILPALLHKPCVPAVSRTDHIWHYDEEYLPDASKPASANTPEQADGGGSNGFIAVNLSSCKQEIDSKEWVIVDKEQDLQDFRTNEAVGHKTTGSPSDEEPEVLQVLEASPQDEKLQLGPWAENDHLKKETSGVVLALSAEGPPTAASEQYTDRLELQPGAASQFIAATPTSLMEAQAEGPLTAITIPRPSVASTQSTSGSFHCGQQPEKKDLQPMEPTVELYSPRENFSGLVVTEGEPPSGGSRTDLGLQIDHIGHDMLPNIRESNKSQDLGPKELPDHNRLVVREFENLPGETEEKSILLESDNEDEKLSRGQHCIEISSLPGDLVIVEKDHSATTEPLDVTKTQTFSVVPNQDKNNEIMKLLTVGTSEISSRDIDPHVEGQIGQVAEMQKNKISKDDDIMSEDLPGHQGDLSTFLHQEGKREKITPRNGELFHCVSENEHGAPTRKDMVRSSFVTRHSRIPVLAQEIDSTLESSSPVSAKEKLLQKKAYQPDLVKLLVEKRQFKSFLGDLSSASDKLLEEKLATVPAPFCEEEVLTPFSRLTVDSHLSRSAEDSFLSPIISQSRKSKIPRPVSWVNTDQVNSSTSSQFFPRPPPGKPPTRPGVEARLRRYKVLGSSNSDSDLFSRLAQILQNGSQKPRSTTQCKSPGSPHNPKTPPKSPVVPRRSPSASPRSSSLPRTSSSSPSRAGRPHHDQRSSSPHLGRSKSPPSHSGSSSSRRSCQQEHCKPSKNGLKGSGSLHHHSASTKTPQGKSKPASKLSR
Sequence of Activated CDC42 kinase 1 (Homo sapiens) (Q07912 whole entry, looked up): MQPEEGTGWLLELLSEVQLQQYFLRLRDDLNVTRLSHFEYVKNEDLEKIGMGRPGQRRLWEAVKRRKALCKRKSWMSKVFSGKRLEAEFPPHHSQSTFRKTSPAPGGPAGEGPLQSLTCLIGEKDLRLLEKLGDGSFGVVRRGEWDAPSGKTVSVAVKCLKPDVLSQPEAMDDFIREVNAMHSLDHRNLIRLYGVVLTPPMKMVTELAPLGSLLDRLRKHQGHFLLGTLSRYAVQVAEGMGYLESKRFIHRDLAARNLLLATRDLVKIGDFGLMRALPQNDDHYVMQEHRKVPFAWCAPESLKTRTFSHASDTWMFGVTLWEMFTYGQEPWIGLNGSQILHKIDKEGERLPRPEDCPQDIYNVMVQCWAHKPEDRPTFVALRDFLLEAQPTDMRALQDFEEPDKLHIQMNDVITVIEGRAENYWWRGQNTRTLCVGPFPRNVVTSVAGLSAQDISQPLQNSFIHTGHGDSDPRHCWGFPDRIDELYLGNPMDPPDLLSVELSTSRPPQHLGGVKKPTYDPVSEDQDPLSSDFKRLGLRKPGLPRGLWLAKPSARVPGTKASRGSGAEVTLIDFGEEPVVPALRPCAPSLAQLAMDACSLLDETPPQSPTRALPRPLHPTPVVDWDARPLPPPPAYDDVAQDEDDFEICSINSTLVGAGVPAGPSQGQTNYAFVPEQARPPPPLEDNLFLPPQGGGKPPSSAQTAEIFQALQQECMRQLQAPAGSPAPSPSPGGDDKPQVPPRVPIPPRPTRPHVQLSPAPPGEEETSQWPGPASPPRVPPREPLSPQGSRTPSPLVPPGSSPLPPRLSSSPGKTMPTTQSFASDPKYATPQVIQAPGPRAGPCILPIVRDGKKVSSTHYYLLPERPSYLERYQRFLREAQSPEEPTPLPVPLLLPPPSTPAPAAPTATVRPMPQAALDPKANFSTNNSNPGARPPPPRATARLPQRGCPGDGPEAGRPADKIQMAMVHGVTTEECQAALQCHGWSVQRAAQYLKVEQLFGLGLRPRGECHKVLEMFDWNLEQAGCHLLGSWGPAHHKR
Sequence of High affinity nerve growth factor receptor (Homo sapiens) (P04629 33-796 limits assumed): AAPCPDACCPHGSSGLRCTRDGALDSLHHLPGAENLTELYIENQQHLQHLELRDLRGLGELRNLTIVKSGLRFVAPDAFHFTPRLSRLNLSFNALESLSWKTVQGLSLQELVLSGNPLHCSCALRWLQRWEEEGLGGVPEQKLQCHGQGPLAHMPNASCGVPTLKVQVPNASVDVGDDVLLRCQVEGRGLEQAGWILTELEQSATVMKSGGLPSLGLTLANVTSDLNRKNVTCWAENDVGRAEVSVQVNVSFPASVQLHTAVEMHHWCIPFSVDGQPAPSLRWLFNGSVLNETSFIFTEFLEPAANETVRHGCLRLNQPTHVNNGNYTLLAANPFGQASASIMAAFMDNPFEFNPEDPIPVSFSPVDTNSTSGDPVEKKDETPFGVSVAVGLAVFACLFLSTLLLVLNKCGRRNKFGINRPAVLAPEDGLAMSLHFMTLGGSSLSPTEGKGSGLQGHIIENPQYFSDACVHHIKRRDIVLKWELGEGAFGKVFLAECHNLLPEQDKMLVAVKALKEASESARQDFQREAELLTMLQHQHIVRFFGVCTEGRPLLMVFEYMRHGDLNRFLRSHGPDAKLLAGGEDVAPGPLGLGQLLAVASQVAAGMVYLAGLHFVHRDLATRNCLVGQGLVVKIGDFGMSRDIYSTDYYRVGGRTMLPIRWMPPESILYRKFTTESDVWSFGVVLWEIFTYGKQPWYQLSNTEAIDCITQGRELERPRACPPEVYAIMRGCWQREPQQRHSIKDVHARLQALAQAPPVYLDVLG
Sequence of LIM domain kinase 1 (Homo sapiens) (P53667 whole entry, looked up, the tested form may be a part): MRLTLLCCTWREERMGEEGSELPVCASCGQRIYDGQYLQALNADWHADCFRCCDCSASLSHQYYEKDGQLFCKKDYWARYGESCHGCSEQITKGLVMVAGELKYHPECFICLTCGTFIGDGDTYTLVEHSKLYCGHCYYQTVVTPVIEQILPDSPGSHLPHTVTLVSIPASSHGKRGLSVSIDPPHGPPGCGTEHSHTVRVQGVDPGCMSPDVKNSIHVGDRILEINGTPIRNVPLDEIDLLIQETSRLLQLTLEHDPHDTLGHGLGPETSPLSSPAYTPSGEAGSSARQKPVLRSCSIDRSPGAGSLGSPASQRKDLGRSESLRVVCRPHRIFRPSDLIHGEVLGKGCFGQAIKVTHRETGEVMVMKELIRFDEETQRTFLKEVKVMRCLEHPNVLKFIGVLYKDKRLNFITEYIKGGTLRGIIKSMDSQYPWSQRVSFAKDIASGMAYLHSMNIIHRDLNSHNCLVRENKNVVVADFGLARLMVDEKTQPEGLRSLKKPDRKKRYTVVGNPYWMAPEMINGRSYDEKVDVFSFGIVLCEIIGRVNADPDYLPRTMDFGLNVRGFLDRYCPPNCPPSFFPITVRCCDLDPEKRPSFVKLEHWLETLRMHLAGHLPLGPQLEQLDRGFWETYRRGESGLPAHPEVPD
Sequence of Proto-oncogene tyrosine-protein kinase Src (Homo sapiens) (P12931 2-536 limits assumed): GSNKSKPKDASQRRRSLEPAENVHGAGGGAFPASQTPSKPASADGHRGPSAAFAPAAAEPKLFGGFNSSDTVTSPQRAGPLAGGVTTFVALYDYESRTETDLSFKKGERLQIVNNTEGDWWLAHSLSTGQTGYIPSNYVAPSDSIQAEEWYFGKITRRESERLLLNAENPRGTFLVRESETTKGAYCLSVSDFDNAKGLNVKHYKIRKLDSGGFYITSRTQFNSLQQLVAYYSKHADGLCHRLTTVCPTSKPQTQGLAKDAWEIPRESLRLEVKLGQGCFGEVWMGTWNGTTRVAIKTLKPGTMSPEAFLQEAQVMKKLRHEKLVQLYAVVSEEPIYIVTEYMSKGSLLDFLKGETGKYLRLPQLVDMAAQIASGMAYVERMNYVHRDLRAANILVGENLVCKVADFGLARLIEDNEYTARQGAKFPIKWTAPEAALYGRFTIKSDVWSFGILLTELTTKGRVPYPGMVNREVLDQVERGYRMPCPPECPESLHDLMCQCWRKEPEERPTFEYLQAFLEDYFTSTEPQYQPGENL

As for `O=C(N[C@@H](C1CC1)C(F)(F)F)c1cc(-c2cnn3cc(-c4ccc(F)cc4)cnc23)cs1`, the fold change (FC) came to 0.63 in [1] and 0.25 in [3]. The inhibition in [2] amounted to 0%; in test [4], 5%; in test [5], 20%; in test [6], 2%; in [7] it was 0%.

For the compound `CNC(=O)c1ccccc1Oc1nc(Nc2cc(OC)c(OC)c(OC)c2)ncc1Br`, the fold change (FC) in test [8] was 0.31. In addition, the inhibition in test [9] was 42%; in test [10], 31%.

Regarding `CC(C)[C@H](NC(=O)c1cc(-c2cnn3cc(-c4ccc(OCCN5CCCCC5)cc4)cnc23)cs1)C(F)(F)F`, in test [11], the inhibition came to 0%. For the same compound, the fold change (FC) in [12] stood at 0.64; in [13], 0.83; in test [14] it was 0; in test [15], 0.

For orientation: inhibition means how much of the control response was suppressed.
